From ChEMBL document CHEMBL5038638, “Structure-Activity Relationship Study of Subtype-Selective Positive Modulators of KCa2 Channels” (J Med Chem, 2022)
pEC50: −log10 of the molar value. Active and inactive are the calls of the source. No cut-off for these calls is given here.

Key:
Format in all cases: cell-based
[1] = molecular target: Small conductance calcium-activated potassium channel protein 2 (Rattus norvegicus, UniProt P70604); assay: Potentiation of rat KCa2.2a expressed in HEK293 cells at -90 mV holding potential measured at 1 to 2 days by patch clamp electrophysiology
Procedure, shortened: (§1)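 Inside-out patches from HEK293 cells transfected (calcium-phosphate) with channel cDNA plus CaM and GFP (7:4:2). Bath (mM): 140 KCl, 10 Hepes pH 7.2, 1 EGTA, 0.1 dibromo-BAPTA, 1 HEDTA, with Ca2+ added to set free Ca2+, verified against a fluorescence standard curve. Currents taken at –90 mV and normalized to the maximal-compound response. EC50 and Hill coefficient came from a concentration–response fit. Efficacy was the maximal-compound current relative to the current at 10 µM Ca2+.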

[2] = molecular target: Small conductance calcium-activated potassium channel protein 2 (Rattus norvegicus) (UniProt P70604); assay: Potentiation of rat KCa2.2a expressed in HEK293 cells at 0.01 to 100 uM with -90 mV holding potential measured at 1 to 2 days by patch clamp electrophysiology relative to calcium; conditions: filed as positive allosteric modulator, dose 0.01-100 µM, time 1-2 day; procedure, shortened: as §1
[3] = molecular target: Calcium-activated potassium channel subunit alpha-1 (Homo sapiens) (UniProt Q12791); assay: Potentiation of human KCa1.1 expressed in HEK293 cells at 100 uM with -90 mV holding potential measured at 1 to 2 days by patch clamp electrophysiology; conditions: time 1-2 day
[4] = molecular target: Small conductance calcium-activated potassium channel protein 1 (Homo sapiens) (UniProt Q92952); assay: Potentiation of human KCa2.1 expressed in HEK293 cells at 0.01 to 100 uM with -90 mV holding potential measured at 1 to 2 days by patch clamp electrophysiology relative to calcium; conditions: dose 0.01-100 µM, time 1-2 day; procedure, shortened: as §1
[5] = molecular target: Intermediate conductance calcium-activated potassium channel protein 4 (Homo sapiens) (UniProt O15554); assay: Potentiation of human KCa3.1 expressed in HEK293 cells at 0.01 to 100 uM with -90 mV holding potential measured at 1 to 2 days by patch clamp electrophysiology relative to calcium; conditions: dose 0.01-100 µM, time 1-2 day; procedure, shortened: as §1
N1E-115 = assay: Inhibition of mouse Nav1.2 expressed in mouse N1E-115 cells at 100 uM with -90 mV holding potential measured by patch clamp electrophysiology
[6] = molecular target: T1, Small conductance calcium-activated potassium channel protein 3 (Homo sapiens, UniProt Q9UGI6); assay: Potentiation of human KCa2.3 expressed in HEK293 cells at -90 mV holding potential measured at 1 to 2 days by patch clamp electrophysiology; procedure, shortened: as §1
[7] = molecular target: T1, Small conductance calcium-activated potassium channel protein 3; assay: Potentiation of human KCa2.3 expressed in HEK293 cells at -90 mV holding potential measured at 1 to 2 days by patch clamp electrophysiology relative to calcium; procedure, shortened: as §1

Chain of Small conductance calcium-activated potassium channel protein 2 (Rattus norvegicus) (P70604 whole entry): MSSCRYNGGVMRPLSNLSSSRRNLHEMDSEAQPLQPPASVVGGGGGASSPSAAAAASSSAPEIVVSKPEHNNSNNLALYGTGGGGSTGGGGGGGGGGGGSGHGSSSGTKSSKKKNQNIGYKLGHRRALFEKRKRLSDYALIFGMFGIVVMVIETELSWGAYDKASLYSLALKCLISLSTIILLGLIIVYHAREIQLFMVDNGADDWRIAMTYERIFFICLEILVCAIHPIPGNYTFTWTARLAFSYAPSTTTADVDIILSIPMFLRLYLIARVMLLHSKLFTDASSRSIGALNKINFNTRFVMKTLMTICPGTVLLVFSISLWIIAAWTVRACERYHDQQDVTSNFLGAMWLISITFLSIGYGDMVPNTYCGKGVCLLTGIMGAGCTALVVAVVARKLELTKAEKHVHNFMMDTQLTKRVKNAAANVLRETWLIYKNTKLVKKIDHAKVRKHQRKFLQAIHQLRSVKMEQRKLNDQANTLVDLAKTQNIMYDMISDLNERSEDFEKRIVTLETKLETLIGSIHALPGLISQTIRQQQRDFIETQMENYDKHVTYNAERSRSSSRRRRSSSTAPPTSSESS
Chain of Small conductance calcium-activated potassium channel protein 2 (P70604 whole entry): as above
Chain of Calcium-activated potassium channel subunit alpha-1 (Homo sapiens) (Q12791 whole entry): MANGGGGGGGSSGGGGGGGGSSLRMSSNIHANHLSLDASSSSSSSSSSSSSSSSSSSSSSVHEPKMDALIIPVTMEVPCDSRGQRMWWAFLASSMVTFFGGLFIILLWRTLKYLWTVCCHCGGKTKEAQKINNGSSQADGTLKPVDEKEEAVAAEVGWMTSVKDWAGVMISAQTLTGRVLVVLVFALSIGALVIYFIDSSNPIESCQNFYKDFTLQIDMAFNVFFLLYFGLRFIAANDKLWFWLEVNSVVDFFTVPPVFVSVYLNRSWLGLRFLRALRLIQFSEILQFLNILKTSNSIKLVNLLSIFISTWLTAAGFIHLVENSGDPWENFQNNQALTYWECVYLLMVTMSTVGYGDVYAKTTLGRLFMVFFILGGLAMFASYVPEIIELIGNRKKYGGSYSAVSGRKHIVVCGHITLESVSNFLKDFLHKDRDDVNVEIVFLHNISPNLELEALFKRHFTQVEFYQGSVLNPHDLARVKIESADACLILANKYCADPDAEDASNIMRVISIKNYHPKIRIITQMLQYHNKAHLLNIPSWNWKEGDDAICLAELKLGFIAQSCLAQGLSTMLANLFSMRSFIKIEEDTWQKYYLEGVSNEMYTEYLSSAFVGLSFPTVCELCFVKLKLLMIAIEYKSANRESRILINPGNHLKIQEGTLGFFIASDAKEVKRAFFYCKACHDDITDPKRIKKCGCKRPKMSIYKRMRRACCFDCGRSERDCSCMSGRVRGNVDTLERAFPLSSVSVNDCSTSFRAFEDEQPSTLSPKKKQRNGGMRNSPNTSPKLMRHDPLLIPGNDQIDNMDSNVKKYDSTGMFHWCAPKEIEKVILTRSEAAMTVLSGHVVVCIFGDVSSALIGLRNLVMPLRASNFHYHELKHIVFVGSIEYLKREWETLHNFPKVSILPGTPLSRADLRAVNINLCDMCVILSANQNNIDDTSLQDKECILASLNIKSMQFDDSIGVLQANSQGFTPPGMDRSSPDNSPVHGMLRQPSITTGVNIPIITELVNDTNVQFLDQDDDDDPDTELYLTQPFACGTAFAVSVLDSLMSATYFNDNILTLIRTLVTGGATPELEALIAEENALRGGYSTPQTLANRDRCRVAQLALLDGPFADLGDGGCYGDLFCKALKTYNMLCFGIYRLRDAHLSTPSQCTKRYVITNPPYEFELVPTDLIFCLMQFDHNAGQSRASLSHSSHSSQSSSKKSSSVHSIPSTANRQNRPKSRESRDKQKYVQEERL
Chain of Intermediate conductance calcium-activated potassium channel protein 4 (Homo sapiens) (O15554 whole entry): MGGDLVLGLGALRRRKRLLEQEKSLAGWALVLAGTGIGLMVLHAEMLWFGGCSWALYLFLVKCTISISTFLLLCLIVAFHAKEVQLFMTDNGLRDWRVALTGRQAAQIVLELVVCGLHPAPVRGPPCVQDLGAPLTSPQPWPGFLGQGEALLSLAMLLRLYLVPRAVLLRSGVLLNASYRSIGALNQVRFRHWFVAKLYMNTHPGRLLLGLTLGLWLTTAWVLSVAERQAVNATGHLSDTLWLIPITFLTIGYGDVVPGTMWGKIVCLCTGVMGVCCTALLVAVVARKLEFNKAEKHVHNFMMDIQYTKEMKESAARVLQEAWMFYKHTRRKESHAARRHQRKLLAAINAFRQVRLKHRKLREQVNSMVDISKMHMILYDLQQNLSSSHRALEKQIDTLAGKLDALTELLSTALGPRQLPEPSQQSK
Chain of Small conductance calcium-activated potassium channel protein 1 (Homo sapiens) (Q92952 whole entry): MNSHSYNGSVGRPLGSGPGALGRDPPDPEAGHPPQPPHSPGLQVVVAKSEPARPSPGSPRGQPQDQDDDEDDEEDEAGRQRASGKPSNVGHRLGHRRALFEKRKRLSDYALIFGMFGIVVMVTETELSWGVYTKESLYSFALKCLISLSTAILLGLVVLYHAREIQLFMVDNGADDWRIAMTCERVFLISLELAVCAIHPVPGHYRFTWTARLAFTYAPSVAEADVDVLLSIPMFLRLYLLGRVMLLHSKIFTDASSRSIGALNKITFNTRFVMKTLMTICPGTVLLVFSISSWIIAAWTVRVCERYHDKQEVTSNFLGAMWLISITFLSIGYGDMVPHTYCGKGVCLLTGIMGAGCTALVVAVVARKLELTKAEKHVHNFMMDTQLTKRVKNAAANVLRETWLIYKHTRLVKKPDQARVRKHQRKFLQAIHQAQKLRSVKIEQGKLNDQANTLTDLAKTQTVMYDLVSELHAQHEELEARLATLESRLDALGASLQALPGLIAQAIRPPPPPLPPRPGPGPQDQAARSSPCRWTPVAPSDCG
T1 sequence (Q9UGI6 whole entry): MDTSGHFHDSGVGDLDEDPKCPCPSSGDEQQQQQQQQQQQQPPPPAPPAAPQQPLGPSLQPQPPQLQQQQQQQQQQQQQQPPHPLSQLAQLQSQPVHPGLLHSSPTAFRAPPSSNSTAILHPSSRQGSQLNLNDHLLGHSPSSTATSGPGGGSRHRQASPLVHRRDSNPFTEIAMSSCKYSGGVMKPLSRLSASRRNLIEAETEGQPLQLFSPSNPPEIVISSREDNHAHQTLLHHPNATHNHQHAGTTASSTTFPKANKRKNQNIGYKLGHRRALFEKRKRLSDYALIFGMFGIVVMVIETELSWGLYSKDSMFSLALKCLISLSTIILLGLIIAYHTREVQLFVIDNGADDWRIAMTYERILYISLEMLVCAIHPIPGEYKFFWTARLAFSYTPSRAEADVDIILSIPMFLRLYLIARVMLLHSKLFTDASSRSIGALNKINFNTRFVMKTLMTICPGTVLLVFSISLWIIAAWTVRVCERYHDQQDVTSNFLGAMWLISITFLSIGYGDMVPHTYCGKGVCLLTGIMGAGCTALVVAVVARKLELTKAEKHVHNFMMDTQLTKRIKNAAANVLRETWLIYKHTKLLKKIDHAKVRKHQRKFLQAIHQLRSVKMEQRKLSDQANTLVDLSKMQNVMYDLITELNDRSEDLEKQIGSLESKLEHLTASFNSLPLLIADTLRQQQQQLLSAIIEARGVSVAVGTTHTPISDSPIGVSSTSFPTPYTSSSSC

pEC50 [1]	Compound	other results
5.72	Cc1cc(Nc2cc(F)ccc2F)nc(-n2nc(C)cc2C)n1	
6.19	Cc1cc(Nc2cc(Cl)ccc2F)nc(-n2nc(C)cc2C)n1	Activity [3]: inactive; Emax [2]: 90%; Emax [4]: 0%; Emax [5]: 2.02%; inhibition (N1E-115): 50%; pEC50 [6]: 6.22
< 4.52	Cc1cc(Nc2cc(C(=O)O)ccc2F)nc(-n2nc(C)cc2C)n1	
6.00	Cc1cc(Nc2ccc(F)c(Cl)c2)nc(-n2nc(C)cc2C)n1	Activity [3]: inactive; Emax [2]: 90%; Emax [4]: 0%; pEC50 [7]: 6.72; Emax [5]: 28.3%; inhibition (N1E-115): 50%
5.70	Cc1cc(Nc2ccc(Cl)cc2F)nc(-n2nc(C)cc2C)n1	
< 4.00	Cc1cc(C)n(-c2cc(Nc3ccc(Cl)cc3F)nc(N)n2)n1	
< 4.00	Cc1cc(C)n(-c2cc(Nc3ccc(F)c(Cl)c3)nc(N)n2)n1	
5.18	Cc1cc(C)n(-c2nc(N)cc(Nc3ccc(F)c(Cl)c3)n2)n1	
4.41	Cc1cn(-c2nc(C)cc(Nc3ccc(F)c(Cl)c3)n2)cn1	
5.30	Cc1cc(Nc2cccc(F)c2F)nc(-n2nc(C)cc2C)n1	
< 4.00	Cc1cc(C)n(-c2cc(Nc3cc(Cl)ccc3F)nc(N)n2)n1	
< 4.00	Cc1cc(C)n(-c2cc(Nc3cccc(Cl)c3)nc(N)n2)n1	
5.44	Cc1cc(Nc2ccc(F)c(Cl)c2)nc(-c2coc(C)n2)n1	
5.36	Cc1cc(C)n(-c2cc(C)c(Nc3ccc(F)c(Cl)c3)nn2)n1	
< 4.00	Cc1cc(C)n(-c2cc(Nc3cc(F)ccc3Cl)nc(N)n2)n1	
< 4.00	Cc1cc(C)n(-c2cc(Nc3cc(F)ccc3F)nc(N)n2)n1	
< 4.00	Cc1cc(C)n(-c2cc(Nc3ccc(C(F)(F)F)c(Cl)c3)nc(N)n2)n1	
5.49	Cc1cc(Nc2ccc(C(F)(F)F)c(Cl)c2)nc(-n2nc(C)cc2C)n1	
5.53	Cc1cc(Nc2cc(F)ccc2Cl)nc(-n2nc(C)cc2C)n1	

Continued, molecule first:

Compound	pEC50 [1]	other results
Cc1cc(N[C@@H](Cc2ccc(C#N)cc2)C(=O)O)nc(-n2nc(C)cc2C)n1	< 4.00	
Cc1cn(-c2nc(C)cc(Nc3cc(Cl)ccc3F)n2)cn1	5.35	
Cc1cc(Nc2ccc(C(F)(F)F)cc2)nc(-n2nc(C)cc2C)n1	5.46	
Cc1cc(NC2CCCCC2)nc(-n2nc(C)cc2C)n1	5.13	Emax [2]: 85.6%
Cc1cc(N[C@H]2CC[C@@H](CO)CC2)nc(-n2nc(C)cc2C)n1	< 4.00	
Cc1cc(NCCc2ccc([N+](=O)[O-])cc2)nc(-n2nc(C)cc2C)n1	< 4.00	
COc1cc2nc(Nc3cc(C)nc(-n4nc(C)cc4C)n3)[nH]c2cc1OC	< 4.00	
Cc1cc(N[C@H]2CC[C@@H](N)CC2)nc(-n2nc(C)cc2C)n1	< 4.00	
Cc1cc(N[C@H]2CC[C@@H]([N+](=O)[O-])CC2)nc(-n2nc(C)cc2C)n1	< 4.00	
Cc1cc(Nc2cc(Cl)ccc2F)nc(-c2coc(C)n2)n1	4.86	
Cc1cc(Nc2ccc(S)cc2)nc(-n2nc(C)cc2C)n1	< 4.00	
CO[C@H]1CC[C@@H](Nc2cc(C)nc(-n3nc(C)cc3C)n2)CC1	4.30	Emax [2]: 94.6%
Cc1cc(N[C@H]2CC[C@@H](F)CC2)nc(-n2nc(C)cc2C)n1	< 4.00	
Cc1cc(N[C@@H](Cc2ccc(F)c(F)c2)C(=O)O)nc(-n2nc(C)cc2C)n1	< 4.00	
Cc1cc(N[C@H]2CC[C@@H](O)CC2)nc(-n2nc(C)cc2C)n1	< 4.00	
Cc1cc(Nc2cc(Cl)cc(C(F)(F)F)c2)nc(-n2nc(C)cc2C)n1	< 4.00	
Cc1cc(N[C@@H](Cc2ccc(O)cc2)C(=O)O)nc(-n2nc(C)cc2C)n1	< 4.00	
Cc1cc(Nc2ccc([N+](=O)[O-])cc2)nc(-n2nc(C)cc2C)n1	< 4.00	
